KCNK3 block – human KCNK3 channel inhibition, primary screen | O14649 | CHO-KCNK3 thallium flux, FluxOR fluorescence; stronger effect = lower value | B-score at 10 µM | 340,000 compounds, 0.84% hits | AID 602410;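 active means B-score under library mean minus 4 SD, starting fluorescence ratio at most library mean plus 5 SD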;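 further: more negative B-score means stronger inhibition of thallium flux through KCNK3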
KCNK9 inh – blocks the human KCNK9 two-pore domain potassium channel; Q9NPC2; HEK293 KCNK9, FluxOR thallium flux fluorescence; stronger effect = lower value; B-score at 10 µM; 310,000 compounds, 1.2% hits; AID 488922;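 active means ratio B-score over 3 SD below the library mean, with starting fluorescence within 5 SD of its mean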;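 further: negative B-score means less thallium flux so channel inhibition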
Target sequence (Q9NPC2 whole entry, looked up, the tested form may be a part): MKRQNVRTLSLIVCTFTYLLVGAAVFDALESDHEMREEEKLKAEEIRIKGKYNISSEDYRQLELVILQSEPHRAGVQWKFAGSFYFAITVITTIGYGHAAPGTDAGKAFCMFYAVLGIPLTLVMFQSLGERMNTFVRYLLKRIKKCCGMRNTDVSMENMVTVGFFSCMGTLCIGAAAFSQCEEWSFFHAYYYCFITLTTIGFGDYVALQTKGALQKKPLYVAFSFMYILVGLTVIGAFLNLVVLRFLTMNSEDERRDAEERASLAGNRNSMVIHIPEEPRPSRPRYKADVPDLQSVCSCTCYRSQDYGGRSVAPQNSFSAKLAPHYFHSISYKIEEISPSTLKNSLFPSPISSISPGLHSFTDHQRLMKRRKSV
hERG protect – compounds protecting human hERG from proarrhythmic drug block; activation (rescue from dofetilide block), less the hit threshold, % at 10 µM; CHO-hERG, FluxOR thallium flux, dofetilide IC70 present; 310,000 compounds, 0.51% hits;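 active means activation above the mean of controls blocked by dofetilide plus 5 SD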;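 further: thallium influx through hERG after potassium depolarization seen as dye fluorescence rise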
KCNQ1 inh – human KCNQ1 channel inhibition | AID 2642 | 310,000 compounds, 1.3% hits | B-score at 10 µM | CHO-K1 KCNQ1, FluxOR thallium flux fluorescence; stronger effect = higher value | P51787;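 active means compounds whose thallium flux B-score, printed positive for inhibition, exceeds three library SD while starting fluorescence stays within three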;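 further: channel opened by potassium depolarization with thallium stimulus after 20 min compound exposure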
KCNQ1 pot – human KCNQ1 channel potentiation or activation; 310,000 compounds, 0.35% hits; B-score at 10 µM; P51787; CHO-K1 KCNQ1, thallium flux FluxOR fluorescence; stronger effect = higher value;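 active means fluorescence ratio B-score, a plate-corrected score, at least three library SD, with initial intensity B-score within 5 SD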
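System: CHO-K1 cells stably expressing KCNQ1 / Medium: assay buffer for compound exposure, DMSO matched across wells / Reagent: thallium- and potassium-containing depolarizing buffer / Compound: one concentration, matched DMSO / Incubation: 20 min compound pretreatment at room temperature / Measured by: kinetic FluxOR fluorescence, 10 s baseline plus 110 s post-stimulus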
KCNK9 inh conf – human KCNK9 inhibitor confirmation | shares compounds with KCNK9 inh | HEK293 KCNK9 cells, FluxOR thallium flux fluorescence | inhibition, % at 10 µM | 4,900 compounds, 43% hits;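 active means thallium signal inhibited by more than 5 SD of the compound-free buffer control wells, on both duplicate plates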
Kir2-1 spec – mouse Kir2.1 off-target activity of KCNK9 modulators | shares compounds with KCNK9 inh | Kir2.1 cells, FluxOR thallium flux fluorescence | inhibition, % at 10 µM | 4,900 compounds, 4% hits | AID 492993;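 active means thallium signal drop more than 5 SD beyond the mean of the no-compound control wells, seen in both duplicate plates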;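 further: signal is fluorescence rise after thallium addition divided by baseline fluorescence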
HEK293 Tl ctr – non-induced cell nonspecific activity of KCNK9 modulators; shares compounds with KCNK9 inh; non-induced KCNK9-HEK293, FluxOR thallium flux; inhibition, % at 10 µM; 4,900 compounds, 40% hits; AID 492997;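 active means thallium signal drop beyond 5 SD of the untreated control mean, on both duplicate plates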
Hits are given with their value; 0 = inactive; - = not tested or not shown. Only some compounds are listed: those with a hit (about 3.1% of all), similar ones and a draw of the others.

SMILES	KCNK3 block	KCNK9 inh	hERG protect	KCNQ1 inh	KCNQ1 pot	KCNK9 inh conf	Kir2-1 spec	HEK293 Tl ctr
CN(CC(=O)Nc1ccc(F)cc1)C(=O)Cn1cnc2ccc([N+](=O)[O-])cc2c1=O	0	-	-	-	-	-	-	-
CCOC(=O)N/N=C\c1ccc(-c2cc(Cl)ccc2Cl)o1	0	-8.57	0	0	0	45.0%	0	0
CCN(C[C@H]1N[C@@](Cc2ccccc2)(C(=O)OC)[C@H]2C(=O)N(C)C(=O)[C@@H]12)C(=O)NC(C)C	0	-	-	-	-	-	-	-
O=C(CC12CC3CC(CC(C3)C1)C2)NCC(=O)OCc1cc(=O)oc2ccc3ccccc3c12	0	-15	0	0	0	62%	0	0
O=C(COC(=O)c1cnccn1)Nc1ncc(C(F)(F)F)cc1Cl	0	-	-	-	-	-	-	-
NC(=S)N=Nc1c(O)n(Cc2ccccc2)c2ccccc12	0	0	0	0	0	-	-	-
CSc1ccc(CN(C)C(C)C(=O)Nc2ccc(F)c(F)c2F)cc1 (centres undefined)	0	0	0	0	0	-	-	-
CC1(c2ccc(OCC#N)cc2)C=C(c2ccc(OCC#N)cc2)n2nc(C(F)(F)F)nc2N1 (centres undefined)	0	-9.2	0	0	0	43%	0	44%
Cc1cccc(N2CCN(C(=O)c3c(-c4ccccc4Cl)noc3C)CC2)c1C	0	0	0	0	0	-	-	-
Cc1nc(C(C)NC(=O)c2cc(COc3ccc(C)c(C)c3)on2)c(C)s1 (centres undefined)	0	0	0	0	0	0	0	0
Cc1ccc(S(=O)(=O)N2CCOCC2)cc1NC(=O)COC(=O)CNC(=O)c1ccc(C(C)(C)C)cc1	0	0	0	0	0	-	-	-
COC(=O)c1ccc(/C=N/N2CCN(Cc3ccc(C)cc3C)CC2)cc1	0	0	0	0	0	0	0	0
CN(C)CCCN(C(=O)c1ccc(C(=O)c2ccccc2)cc1)c1nc2c(F)cccc2s1	0	0	0	0	0	0	0	0
CCNC(=O)COc1ccc(-c2ccccc2)cc1	0	0	0	0	0	-	-	-
Cc1ccc(C)n1-c1nn(S(=O)(=O)c2cccc(C(F)(F)F)c2)c2cccc(F)c12	0	-14	0	0	0	60%	0	30%
Cc1cccc(N2CCN(S(=O)(=O)c3ccc4c(c3)CCCN4C(=O)C3CCC3)CC2)c1C	0	0	0	0	0	0	0	0
CCN1C(=O)/C(=C/c2cccs2)SC1=Nc1ccc(OC)cc1	0	0	0	0	0	-	-	-
Cc1cccc(NC(=O)CSc2cc(C)c(C#N)c3nc4ccccc4n23)c1	0	0	0	0	0	0	0	0
Cc1ccc(C)n1-n1c(C)nc2sc(-c3ccccc3)cc2c1=O	0	0	0	0	0	0	0	0
O=C(NCC(c1ccco1)N1CCc2ccccc2C1)C(=O)Nc1ccccc1 (centres undefined)	0	0	0	0	0	-	-	-
Cc1oc(C)c2c(=O)ccc3c(c12)OC(N)=C(C#N)C3c1ccccc1 (centres undefined)	0	0	0	0	0	-	-	-
O=C(CCOc1ccccc1)N1CCN(S(=O)(=O)c2cccs2)CC1	0	0	0	0	0	-	-	-
COc1ccc(C(=O)OCC(=O)N2CCN(S(=O)(=O)c3ccc(C)cc3)CC2)cc1[N+](=O)[O-]	0	-	-	-	-	-	-	-
COC(=O)C(C)N(C(=O)c1cccc2ccccc12)c1c(C)cccc1C (centres undefined)	0	-12	0	0	0	52%	0	32%
COc1ccccc1C(c1nnnn1C(C)(C)C)N1CCN(C(=O)c2ccco2)CC1 (centres undefined)	0	-13.6	0	0	0	54.5%	0	45.5%
SMILES	KCNK3 block	KCNK9 inh	hERG protect	KCNQ1 inh	KCNQ1 pot	KCNK9 inh conf	Kir2-1 spec	HEK293 Tl ctr
COc1cccc(OCc2nc(-c3ccc(Br)o3)no2)c1	0	0	0	0	0	0	0	0
O=C(NCc1ccccn1)c1ccc2nc(C3CCCCC3)oc2c1	0	0	0	0	0	-	-	-
CCOC(=O)c1ccccc1NC(=O)COC(=O)c1c(CC)noc1C	0	0	0	0	0	-	-	-
COc1ccc(/C=N/NC(=O)CSc2nnc(CCCc3ccc(OC)c(C)c3)o2)cc1	0	0	0	0	0	0	0	0
CC(=O)N1N=C(c2ccccc2)CC1c1cccc([N+](=O)[O-])c1 (centres undefined)	0	0	0	0	0	-	-	-
C=CCSc1nnc(CCCCCN2C(=O)c3cccc4cccc(c34)C2=O)o1	0	0	0	0	0	0	35%	0
Cc1cc(C)c2c(N)c(C(=O)c3ccc(Cl)c(Cl)c3)sc2n1	0	0	0	0	0	-	-	-
CCOc1ccc(NC(=O)N(Cc2ccc(C)cc2)Cc2ccccn2)cc1	0	0	0	0	0	-	-	-
Cc1ccc2nc(-c3ccccc3)c(CN3CCN(c4ccccc4F)CC3)n2c1	0	0	0	0	0	0	0	0
CCN(C(=S)Nc1ccc(Oc2ccccc2)cc1)c1ccccc1	0	0	0	0	0	0	0	0
CCCc1cnc(N2CCN(C(=O)c3ccccc3)CC2)nc1	0	0	0	0	0	-	-	-
CC(C)[C@H](NC(=O)c1ccccc1Cl)C(=O)Nc1nc(-c2ccccn2)cs1	0	-9.3	0	0	0	42%	0	34%
Cc1cccc(N2CCN(C(=O)Cc3ccccc3[N+](=O)[O-])CC2)c1C	0	0	0	0	0	0	0	0
CCOc1ccccc1N1CCN(C(=O)c2cc3c(C)cc(C)cc3[nH]2)CC1	0	-8.3	0	0	0	0	0	0
COc1ccc(NC(=O)c2ccco2)cc1NC(=O)c1ccccc1[N+](=O)[O-]	0	0	0	0	0	-	-	-
COc1ccc(C(=O)COC(=O)C(CCSC)NS(=O)(=O)c2ccc(Cl)cc2)cc1 (centres undefined)	0	0	0	0	0	0	0	0
CCOC(=O)CSc1nc2ccccc2c(=O)n1CC1COc2ccccc2O1 (centres undefined)	0	0	0	0	0	-	-	-
CCOc1cc(C(=S)N2CCOCC2)ccc1OC(=O)c1ccc(C)cc1	0	0	0	0	0	-	-	-
Cc1nc(N(C)Cc2ccccc2)c2nnn(Cc3ccccc3)c2n1	0	0	0	0	0	0	0	0
Cc1cc2c(cc1S(=O)(=O)N1CCN(c3cccc(C)c3C)CC1)OCCN2C	0	0	0	0	0	0	0	0
Cc1ccc(NC2CCCN(C(=O)c3ccc4[nH]ccc4c3)C2)cc1C (centres undefined)	0	0	0	0	0	0	0	0
